Results on five compounds are retold here after ChEMBL document CHEMBL1154048, “Design, synthesis and pharmacological evaluation of new 1-[3-(4-arylpiperazin-1-yl)-2-hydroxy-propyl]-3,3-diphenylpyrrolidin-2-one derivatives with antiarrhythmic, antihypertensive, and alpha-adrenolytic activity” (Eur J Med Chem, 2009).

One may read the pKi as the Ki on a negative log10 scale, so that one unit is a factor of ten. The low end stands for a large Ki, the high end for a small Ki. The term ED50 denotes the dose that gives a 50% effect, or the effect in half of the subjects.

Active and inactive are the calls of the source.

Assay [1] has as its target T1, Adrenergic receptor alpha-1 (Rattus norvegicus, UniProt P15823+P23944+P43140).
T1 sequence (P15823 whole entry): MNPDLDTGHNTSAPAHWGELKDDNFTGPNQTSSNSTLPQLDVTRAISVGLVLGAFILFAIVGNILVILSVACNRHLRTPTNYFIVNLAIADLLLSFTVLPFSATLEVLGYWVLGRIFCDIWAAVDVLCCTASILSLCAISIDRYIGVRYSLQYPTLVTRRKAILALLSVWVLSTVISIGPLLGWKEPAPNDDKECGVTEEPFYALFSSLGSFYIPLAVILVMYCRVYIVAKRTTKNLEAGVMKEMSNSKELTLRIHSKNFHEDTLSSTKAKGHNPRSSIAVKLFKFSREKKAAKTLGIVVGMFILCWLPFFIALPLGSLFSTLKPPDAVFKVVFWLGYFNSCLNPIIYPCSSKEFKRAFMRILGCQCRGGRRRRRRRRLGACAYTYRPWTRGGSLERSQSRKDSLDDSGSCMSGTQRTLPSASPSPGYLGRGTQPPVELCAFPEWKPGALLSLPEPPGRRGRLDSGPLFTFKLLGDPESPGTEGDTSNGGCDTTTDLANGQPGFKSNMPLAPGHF
T1 sequence (P23944 whole entry): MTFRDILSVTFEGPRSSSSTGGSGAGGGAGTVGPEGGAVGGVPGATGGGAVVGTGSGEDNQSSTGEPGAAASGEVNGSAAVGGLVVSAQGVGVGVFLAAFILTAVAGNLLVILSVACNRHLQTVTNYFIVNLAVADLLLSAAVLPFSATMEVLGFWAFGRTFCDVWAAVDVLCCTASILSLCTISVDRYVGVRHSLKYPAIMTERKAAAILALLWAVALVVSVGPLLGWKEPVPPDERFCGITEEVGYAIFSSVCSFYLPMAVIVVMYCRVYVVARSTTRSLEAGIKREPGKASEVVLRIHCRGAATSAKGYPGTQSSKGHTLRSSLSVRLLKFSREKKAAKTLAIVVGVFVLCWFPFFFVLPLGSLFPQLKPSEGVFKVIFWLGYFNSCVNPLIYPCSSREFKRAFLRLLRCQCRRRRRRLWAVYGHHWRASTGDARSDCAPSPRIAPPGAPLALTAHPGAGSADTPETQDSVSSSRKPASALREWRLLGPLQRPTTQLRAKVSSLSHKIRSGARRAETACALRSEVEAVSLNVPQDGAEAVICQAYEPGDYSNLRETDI
T1 sequence (P43140 whole entry): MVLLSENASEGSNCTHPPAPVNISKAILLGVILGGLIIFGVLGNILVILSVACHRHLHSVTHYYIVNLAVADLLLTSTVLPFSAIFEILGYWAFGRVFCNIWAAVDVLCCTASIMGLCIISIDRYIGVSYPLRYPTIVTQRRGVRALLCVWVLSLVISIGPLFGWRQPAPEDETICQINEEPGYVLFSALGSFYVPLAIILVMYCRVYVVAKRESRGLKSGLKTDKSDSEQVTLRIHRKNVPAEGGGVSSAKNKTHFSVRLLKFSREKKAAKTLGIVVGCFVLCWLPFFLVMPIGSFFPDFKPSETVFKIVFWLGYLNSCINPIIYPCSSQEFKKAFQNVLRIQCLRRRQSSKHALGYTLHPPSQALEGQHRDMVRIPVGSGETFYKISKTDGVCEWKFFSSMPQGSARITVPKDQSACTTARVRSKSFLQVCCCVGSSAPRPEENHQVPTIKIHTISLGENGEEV
Description: Displacement of [3H]prazosin from alpha1 adrenergic receptor in rat cerebral cortex by liquid scintillation counting. The assay is classed as tissue-based. Summed up:
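Rat cerebral cortex was homogenized in ice-cold 50 mM Tris–HCl pH 7.6, centrifuged 20 000 × g for 20 min at 0–4 °C, and washed once more. Membranes were incubated with [3H]prazosin 0.2 nM and seven to eight compound concentrations (10^-11–10^-4 M), with phentolamine defining nonspecific binding. Bound ligand was filtered on glass fiber and counted by liquid scintillation. Runs were in duplicate, and Ki was calculated by Cheng–Prusoff.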
For orientation: In a radioligand displacement assay an active substance lowers the binding of a labelled ligand.

For assay [2], the target named is T2, Adrenergic receptor alpha-2 (Rattus norvegicus, UniProt P22086+P19328+P22909).
T2 sequence (P22086 whole entry): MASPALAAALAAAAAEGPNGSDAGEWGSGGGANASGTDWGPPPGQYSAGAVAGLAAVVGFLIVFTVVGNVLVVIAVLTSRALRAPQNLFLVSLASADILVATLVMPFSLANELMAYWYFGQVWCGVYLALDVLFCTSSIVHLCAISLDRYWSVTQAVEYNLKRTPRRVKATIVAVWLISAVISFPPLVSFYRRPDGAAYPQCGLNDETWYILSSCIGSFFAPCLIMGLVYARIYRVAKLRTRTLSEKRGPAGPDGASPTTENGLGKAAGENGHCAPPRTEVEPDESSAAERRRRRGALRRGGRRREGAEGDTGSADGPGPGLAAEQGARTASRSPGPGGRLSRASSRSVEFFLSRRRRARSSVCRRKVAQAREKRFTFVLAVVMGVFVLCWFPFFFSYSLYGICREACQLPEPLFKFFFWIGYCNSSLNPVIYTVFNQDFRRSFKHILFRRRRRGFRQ
T2 sequence (P19328 whole entry): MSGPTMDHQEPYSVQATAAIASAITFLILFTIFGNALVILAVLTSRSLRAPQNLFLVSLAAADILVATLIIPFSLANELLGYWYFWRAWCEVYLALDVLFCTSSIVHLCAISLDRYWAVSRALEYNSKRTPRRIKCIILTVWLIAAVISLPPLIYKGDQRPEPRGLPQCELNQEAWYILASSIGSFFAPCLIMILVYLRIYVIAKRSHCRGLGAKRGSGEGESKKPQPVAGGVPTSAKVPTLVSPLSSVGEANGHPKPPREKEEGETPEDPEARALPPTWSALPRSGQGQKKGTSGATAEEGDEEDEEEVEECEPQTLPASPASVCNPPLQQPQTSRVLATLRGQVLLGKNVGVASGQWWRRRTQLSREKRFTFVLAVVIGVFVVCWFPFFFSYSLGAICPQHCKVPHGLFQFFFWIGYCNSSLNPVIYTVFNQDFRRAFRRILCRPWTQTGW
T2 sequence (P22909 whole entry): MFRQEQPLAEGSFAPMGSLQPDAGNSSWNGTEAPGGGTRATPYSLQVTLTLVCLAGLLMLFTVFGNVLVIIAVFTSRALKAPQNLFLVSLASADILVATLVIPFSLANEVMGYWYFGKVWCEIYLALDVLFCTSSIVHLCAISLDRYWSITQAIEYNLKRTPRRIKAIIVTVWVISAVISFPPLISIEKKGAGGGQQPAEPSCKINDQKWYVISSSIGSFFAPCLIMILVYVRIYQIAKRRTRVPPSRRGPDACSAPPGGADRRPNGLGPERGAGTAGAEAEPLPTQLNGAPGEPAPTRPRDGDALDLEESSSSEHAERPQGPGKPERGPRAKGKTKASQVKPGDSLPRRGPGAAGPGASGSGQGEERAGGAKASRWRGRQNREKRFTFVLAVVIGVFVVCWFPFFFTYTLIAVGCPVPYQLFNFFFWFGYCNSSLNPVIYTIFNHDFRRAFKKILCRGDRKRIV
As to the kind of experiment: Displacement of [3H]clonidine from alpha2 adrenergic receptor in rat cerebral cortex by liquid scintillation counting. The assay is classed as tissue-based. Summed up:
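Rat cerebral cortex membranes were prepared in ice-cold 50 mM Tris–HCl pH 7.6 (20 000 × g, 20 min, 0–4 °C, washed twice). They were incubated with [3H]clonidine 2 nM and seven to eight compound concentrations (10^-11–10^-4 M), with excess unlabelled clonidine defining nonspecific binding. Samples were glass-fiber filtered and counted by liquid scintillation, in duplicate. Ki was calculated by Cheng–Prusoff.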

Assay [3] concerns Rattus norvegicus. Description: Antiarrhythmic activity against adrenaline-induced arrhythmia in iv dosed rat assessed as inhibition of cardiac rhythm disturbance administered 15 mins before adrenaline challenge. The assay is classed as functional. Particulars: Heart. Summed up: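 Rats anaesthetized with thiopental 60 mg/kg ip received the compound i.v. 15 min before an i.v. adrenaline challenge. Rhythm disturbances were recorded for 15 min after adrenaline. Activity was defined as absence of premature beats and inhibition of disturbances versus controls. ED50 values, with confidence limits, were derived by Litchfield–Wilcoxon from three groups of six animals.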

The subject of assay [4] is Rattus norvegicus. Description: Hypotensive activity in normotensive Wistar rat assessed as decrease in systolic blood pressure at 20 mg/kg, iv administered as single dose. Particulars: Artery. The assay is classed as functional, organism-based. Further details: dose 20 mg/kg.
Assay [5] relates to Rattus norvegicus. As to the kind of experiment: Hypotensive activity in normotensive Wistar rat assessed as decrease in diastolic blood pressure at 20 mg/kg, iv administered as single dose. Format: functional, organism-based. Further details: dose 20 mg/kg. The settings on record: Artery.
The species entered for assay [6] is Rattus norvegicus. As to the kind of experiment: Hypotensive activity in Wistar rat assessed as reduction in epinephrine-induced systolic blood pressure response. Format: functional, organism-based. Particulars: Artery. Summed up:
(§1)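 In anaesthetized rats, pressor responses were evoked by i.v. epinephrine, norepinephrine or methoxamine. Blood pressure was recorded through a heparin-saline-filled cannula in the carotid artery.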

The species entered for assay [7] is Rattus norvegicus. Description: Hypotensive activity in Wistar rat assessed as reduction in norepinephrine-induced systolic blood pressure response. Format: functional, organism-based. The settings on record: Artery. Summed up:
as §1

The species entered for assay [8] is Rattus norvegicus. As to the kind of experiment: Hypotensive activity in Wistar rat assessed as reduction in methoxamine-induced systolic blood pressure response. Format: functional, organism-based. Particulars: Artery. Summed up: as §1

Consider `O=C1CCCN1CC(O)CN1CCN(c2ccccc2)CC1` (stereo not given), for which the pKi in assay [1] is 5.72; in assay [2], 4.54. Besides, in the assay on Rattus norvegicus [3], the ED50 is 7.6 mg/kg.
As for `Cl.Cl.O=C1N(CC(O)CN2CCN(c3ccc(F)cc3)CC2)CCC1(c1ccccc1)c1ccccc1` (stereo not given), the values for the pKi in assay [1] and in assay [2] were 5.68 and 5.32, respectively. The result in the assay on Rattus norvegicus [4], in the assay with Rattus norvegicus [5], in the assay listed under Rattus norvegicus [6], in the assay filed under Rattus norvegicus [7] and in the assay listed under Rattus norvegicus [8] was inactive.
Consider `O=C1CCCN1CC(O)CN1CCN(C(c2ccccc2)c2ccccc2)CC1` (stereo not given), for which the pKi is 6.57 in assay [1] and 5.27 in assay [2]. Also, the ED50 entry with Rattus norvegicus [3] was “inactive”.
Regarding `c1ccc(CC2=NCCN2)cc1` [TOLAZOLINE], the ED50 in the assay with Rattus norvegicus [3] worked out at 1.05 mg/kg.
As for `CC(C)NCC(O)COc1cccc2ccccc12` (stereo not given) [PROPRANOLOL], the ED50 with Rattus norvegicus [3] stood at 7.6 mg/kg.
